Shown are actives, neighbours in structure and some others; about 2.1% of the full set was active somewhere.
PGC1a acetyl inh = modulators of PGC1a acetylation | hit rate 0.17% among 350,000 | inhibition, % at 15.6 µM | AID 651687 | U2OS PGC1a acetylation, AlphaScreen anti-acetyl-lysine; with virally co-expressed GCN5 acetyltransferase;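 active means every replicate shows inhibition of at least 40%; inconclusive means mean inhibition at least 40% but some replicate below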;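 further: 0% = neutral control wells and 100% = positive control wells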
PAX8 reporter = inhibitors of PAX8 transcriptional activity in RMG-I cells; RMG-I TPO-luciferase reporter, SteadyGlo, 24 h; inhibition, % at 12.6 µM; hit rate 1.2% among 360,000;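 active means mean replicate inhibition at least 60% with every replicate also reaching 60%; inconclusive means only one of the two criteria is met; inactive means mean below 60% and not all replicates reaching 60%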;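 further: luciferase light reporting Pax8 driven TPO promoter activity; plate controls were median of neutral control wells for no effect and mitoxantrone controls for full effect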
INS-1E GSIS act = GLuc luminescence reporter in INS-1E cells, primary screen for activators of glucose-dependent secretion of insulin | INS-1E GLuc reporter insulin secretion, 2-3 h | activation, % at 16.6 µM | hit rate 0.61% among 370,000 | AID 743287;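 active means lowest replicate activation of at least 40%, so every replicate reaches that level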;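 further: 0% = median of neutral control wells and 100% = median of IBMX positive control wells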
EWS-Fli inh = inhibitors of EWS/Fli oncoprotein transcriptional activity; inhibition, % at 12.6 µM; hit rate 0.67% among 350,000; A673 NR0B1-luciferase reporter, viability-normalised;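 active means mean inhibition of at least 50% after viability correction, with every replicate also passing that limit; inconclusive means mean reaches 50% but only one of two replicates passes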;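 further: firefly luciferase signal divided by Alamar Blue viability fluorescence both relative to DMSO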
Xi reactivation = activators of X-chromosome reactivation in mouse fibroblasts. XiGFP mouse fibroblasts, % GFP-positive cells imaging, 3 d; cells co-treated with 5-aza-dC sensitizer; scaled so ellipticine positive control = 100%. activation, % at 7.58 µM. hit rate 0.055% among 360,000;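 active means mean normalized replicate activation at least 10% and every replicate at or above 10%; inconclusive means only one of the two criteria met; inactive means mean below 10% and not all replicates reach 10%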;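 further: 0% = median of on-plate neutral control wells and 100% = ellipticine 6 µM median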
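System: 68-5-11 XiGFP fibroblast line | Buffer or medium: DMEM containing 5-aza-dC | Compound: Single point | Times: Compounds 3 days, fix/stain 15 min at room temperature | Benchmarks: Positive control ellipticine, 6 µM final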
AF4-AF9 inh = MLL-AF4/AF9 protein interaction inhibition; P42568; AlphaScreen, biotin-AF4 peptide binding to FLAG-AF9; inhibition, % at 10 µM; hit rate 0.47% among 350,000; AID 651704;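 active means every replicate reaching a set inhibition limit, whatever the replicate mean, cut at about 25% in these data; inconclusive means mean inhibition reaches that limit but some replicates miss it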;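 further: 0% = plate neutral control median and 100% = total signal loss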
Target sequence (P42568 whole entry, looked up): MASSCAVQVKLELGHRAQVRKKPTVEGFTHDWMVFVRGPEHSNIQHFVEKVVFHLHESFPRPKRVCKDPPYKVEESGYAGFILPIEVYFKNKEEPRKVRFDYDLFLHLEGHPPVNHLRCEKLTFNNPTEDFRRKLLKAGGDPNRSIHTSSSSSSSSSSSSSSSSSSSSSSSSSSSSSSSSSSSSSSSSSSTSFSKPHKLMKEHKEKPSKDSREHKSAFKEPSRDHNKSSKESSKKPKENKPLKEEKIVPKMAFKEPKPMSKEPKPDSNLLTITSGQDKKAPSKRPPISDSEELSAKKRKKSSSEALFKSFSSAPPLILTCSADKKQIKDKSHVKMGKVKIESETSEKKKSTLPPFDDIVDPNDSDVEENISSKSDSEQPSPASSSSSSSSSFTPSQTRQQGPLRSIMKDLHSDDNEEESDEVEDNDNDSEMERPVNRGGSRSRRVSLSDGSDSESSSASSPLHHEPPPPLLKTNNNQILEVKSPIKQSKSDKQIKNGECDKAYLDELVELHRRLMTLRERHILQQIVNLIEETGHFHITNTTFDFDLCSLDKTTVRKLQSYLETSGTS
* = called active by the depositor; ? = inconclusive; . = not tested or not shown.

SMILES	PGC1a acetyl inh	PAX8 reporter	INS-1E GSIS act	EWS-Fli inh	Xi reactivation	AF4-AF9 inh
CS(=O)(=O)c1cnc(-c2ccccc2)nc1Oc1ccc(F)cc1	21	.	65*	.	.	.
CC1(C)CC(N2CCN(c3ccccc3)CC2)=CC(=[N+]2CCCC2)C1	5	.	-52	.	.	.
CCC(CC)NCCOC(=O)c1ccc([N+](=O)[O-])cc1	.	10	-4	-1	0	26*
CCn1c2ccccc2c2cc(Nc3cc(C)nc4ncnn34)ccc21	-19	96*	2	64*	0	4
Cc1cccc(C(=O)NC(=S)Nc2ccc(Cc3ccncc3)cc2)c1	35	-38	.	.	.	.
O=C(Nc1ccccc1F)N1CCCCN2[C@H](CO)[C@@H](c3ccc(C#Cc4ccccc4)cc3)[C@@H]2C1	-44	-22	-4	.	0	-16
CC(C)NC(=O)N(C)C[C@H]1Oc2ncc(-c3cncnc3)cc2C(=O)N([C@H](C)CO)C[C@@H]1C	6	-13	4	-6	0	.
COc1cccc(NC(=O)N(C)C[C@@H]2OCc3ccccc3-c3c(n(C)c4ccccc34)C(=O)N([C@@H](C)CO)C[C@@H]2C)c1	3	3	-19	15	-1	3
O=C(C[C@H]1CC[C@H](NC(=O)c2ccccc2)[C@@H](CO)O1)Nc1ccc(-c2ccccc2)cc1	5	5	-4	-19	0	-3
Cc1ccc(Cn2ccsc2=NC(=O)COC(=O)c2ccc(NC(=O)CC#N)cc2)cc1	-6	-5	-27	11	0	1
CC(C)NC(=O)N(C)C[C@@H]1Oc2ncc(C#CC3CCCC3)cc2C(=O)N([C@H](C)CO)C[C@H]1C	1	-10	-5	-2	-1	0
C[C@H]1CCCCO[C@H](CN(C)Cc2ccccc2)[C@@H](C)CN([C@@H](C)CO)C(=O)c2cc(NC(=O)Cc3ccccc3)ccc2O1	-13	-29	-14	7	0	2
CN(C)c1ccc2c(c1)[C@@H]1C[C@@H](CC(=O)NCc3ccc(Oc4ccccc4)cc3)O[C@@H](CO)[C@@H]1O2	0	86*	-10	51*	0	12
O=C(C[C@H]1CC[C@H]2[C@@H](COC[C@H](O)CN2C(=O)Nc2ccc(Cl)c(Cl)c2)O1)NCc1ccncc1	11	15	-42	-26	0	0
C[C@H]1CN([C@@H](C)CO)C(=O)c2ccccc2-c2ccccc2CO[C@@H]1CN(C)S(=O)(=O)c1ccsc1	.	.	-25	.	0	.
COc1ccc(CN(C)C[C@H]2Oc3ccc(NS(=O)(=O)c4ccc(OC)cc4)cc3CC(=O)N([C@@H](C)CO)C[C@@H]2C)cc1	-5	.	-16	8	0	4
C[C@@H]1CN([C@H](C)CO)C(=O)c2cc(NS(=O)(=O)c3ccc(Cl)cc3)ccc2O[C@@H](C)CCCCO[C@@H]1CN(C)Cc1ccc(Cl)c(Cl)c1	-23	98*	0	15	0	-1
C[C@H]1CN([C@@H](C)CO)C(=O)c2cccc(NC(=O)Nc3cccc4ccccc34)c2O[C@@H]1CN(C)C(=O)Nc1ccc(C(F)(F)F)cc1	0	74*	-16	8	0	8
C=C(NC(=O)C(=C)NC(=O)c1csc(C2=NC3c4csc(n4)C4NC(=O)c5csc(n5)C(C(C)(O)C(C)O)NC(=O)C5CSC(=N5)/C(=C/C)NC(=O)C(C(C)O)NC(=O)c5csc(n5)C3(CC2)NC(=O)C(C)NC(=O)C(=C)NC(=O)C(=C)NC(=O)C(C(C)C)NC2C=Cc3c(C(C)O)cc(nc3C2O)C(=O)OC4C)n1)C(N)=O (centres undefined)	.	46	-8	74*	1	1
CCOCCC(=O)Nc1ccc2c(c1)c(=O)n(C)n2C/C=C/c1ccccc1	-27	20	-1	60*	0	-2
C[C@@H]1CN([C@H](C)CO)C(=O)c2cccc(NC(=O)Nc3cccc4ccccc34)c2O[C@H]1CN(C)C(=O)Nc1ccc(C(F)(F)F)cc1	-5	81*	3	10	0	12
COc1ccc(NC(=O)Nc2ccc3c(c2)C(=O)N([C@@H](C)CO)C[C@@H](C)[C@@H](CN(C)Cc2ccc(Cl)c(Cl)c2)OCCCC[C@@H](C)O3)cc1	-4	75*	-2	-2	0	3
CCOC(=O)c1cnc2ccc(Cl)cc2c1Nc1ccc(S(=O)(=O)Nc2ncccn2)cc1	2	15	40*	.	0	.
Cn1c(=O)c(C(=O)NNC(=O)c2cccc(Cl)c2)c(O)c2ccccc21	.	5	545*	-3	0	0
COC(=O)C1=C(C)N(Cc2cccc(C(F)(F)F)c2)C(=NCc2ccccc2C(F)(F)F)NC1c1cccc(F)c1 (centres undefined)	.	31	166*	30	0	.

High-throughput results as filed in PubChem BioAssay.
